Screening data as filed in PubChem.
Shown is part of a subset that was picked to be rich in hits.
CHOP UPR activ = activators of apoptotic arm of unfolded protein response (CHOP); hit rate 0.34% among 330,000; AID 449763; activation, % at 10 µM; CHO-CHOP luciferase reporter, UPR activation, luminescence; percent of tunicamycin response over DMSO baseline;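 active means at 10 µM dose, activation of 40% or more, normalized to positive control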
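System: CHO-CHOP luciferase reporter cell line; amount: 500 cells/well; buffer or medium: F12 medium containing 10% fetal bovine serum; incubation: 6 h compound exposure at 37 °C after overnight seeding; measured by: luciferase luminescence after 10 min with Steady-Glo reagent; evaluation: % reporter activation, DMSO baseline versus tunicamycin full activation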
CHOP inh = inhibitors of CHOP induction in ER stress response; CHO-K1 CHOP-promoter luciferase, tunicamycin-induced, 15-18 h; inhibition, % at 10 µM; hit rate 3.8% among 220,000; AID 2732;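 active means compounds that reduced the stress-induced luciferase reporter signal by more than about 70% of percent inhibition, limit read from the data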
NOD2-RIPK2 inh = inhibitors of human NOD2-RIPK2 interaction. hit rate 0.38% among 360,000. CHO BLA complementation NOD2-RIPK2, CCF4 ratio. inhibition, % at 4.98 µM; in the data active means inhibition above about 21%
TLR9-MyD88 inh = inhibitors of human TLR9-MyD88 binding | hit rate 0.21% among 340,000 | CHO BLA complementation TLR9-MyD88, CCF4 FRET ratio | inhibition, % at 4.98 µM | Q9NR96+Q99836;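 active means inhibition above the mean over all tested compounds plus 3 SD, cut at about 21% in these data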
XBP1 UPR activ = adaptive UPR (XBP1) activation | CHO-XBP1 luciferase reporter, IRE1-XBP1 UPR activation, luminescence; percent of tunicamycin response, DMSO as zero | activation, % at 20 µM | hit rate 0.33% among 330,000;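 active means versus positive control, 20 µM dose yields 30% or more activation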
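incubation = overnight seeding at 37 °C, 6 h compound treatment at 37 °C | assay system = CHO-XBP1 cells stably carrying IRE1-XBP1-driven luciferase reporter | input = 1000 cells per well | detection = luciferase luminescence | dosing = single point, 20 µM final compound, 1% DMSO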
TLR4 MyD88 comp = TLR4-MyD88 interaction inhibition in cells; inhibition, % at 8.4 µM; hit rate 0.18% among 200,000; HeLa CL3-4 TLR4/MyD88 BLA complementation, FRET ratio; AID 861; in the data active means inhibition above about 25%
Of the large screens only hits and unclear results are named; the others gave an inactive call.

CC(C)OC(=O)CSc1nc(Cc2ccccc2)nc2ccccc12	CHOP inh 75
COc1ccc(OC)c(/C(O)=C/C(=O)C(=O)Nc2ccccc2OC)c1	CHOP inh 75
Cc1ccc(N2C(=O)CC(Nc3ccccc3)C2=O)cc1 (stereo not drawn)	none
CCc1ccc(N(C(=O)c2csnn2)C(C(=O)NC(C)(C)CC)c2ccccn2)cc1 (stereo not drawn)	none
CCCc1nc(SCc2ccccn2)c2c(=O)n(C)c(=O)n(C)c2n1	CHOP inh 70
O=C(CSc1nc2cc3ccccc3cc2[nH]1)Nc1ccc(F)cc1	CHOP inh 81
CC(C)c1nc(SCC(=O)Nc2ccc3c(c2)OCCO3)c2c(=O)n(C)c(=O)n(C)c2n1	none
COc1cc(NC(=O)Cn2nc(C(F)(F)F)c(Br)c2C)cc([N+](=O)[O-])c1	CHOP inh 94
CC(=O)N1CCC(C(=O)N2c3ccccc3N=C(c3ccc(C(F)(F)F)cc3)C2C(=O)NC(C)(C)C)CC1 (stereo not drawn)	none (no result: CHOP UPR activ, CHOP inh, TLR9-MyD88 inh, XBP1 UPR activ, TLR4 MyD88 comp)
CCOc1ccc(S(=O)(=O)N2CCC(C(=O)NC3CC3)CC2)cc1C	none (no result: CHOP inh, TLR4 MyD88 comp)
OC(COc1ccccc1)Cn1c2ccccc2c2ccccc21 (stereo not drawn)	CHOP inh 89
Cc1ccc(S(=O)(=O)N2CCCCC2)cc1NC(=O)CN1C(=O)CN(C)C1=O	CHOP inh 86
Cc1ccc(C(=O)NCc2ccncc2)cc1S(=O)(=O)N1CCCCC1	none (no result: CHOP inh, TLR4 MyD88 comp)
COC(=O)c1sccc1NC(=S)N1CC(C)CC(C)C1 (stereo not drawn)	CHOP inh 93 (no result: CHOP UPR activ, XBP1 UPR activ)
COc1ccc(Oc2nc(-c3ccccc3)ncc2S(=O)(=O)c2ccccc2)cc1	CHOP inh 73
Cc1ccc(C(=O)C(C)OC(=O)CN2C(=O)NC3(CCCC3)C2=O)cc1 (stereo not drawn)	none (no result: CHOP inh, TLR4 MyD88 comp)
Cc1cc(OCC(=O)NCc2nc(-c3ccccc3)no2)c(C)cc1Br	none
O=C(CSc1ncnc2c1cnn2-c1ccccc1)NC1CCCC1	none (no result: CHOP inh, TLR4 MyD88 comp)
Cc1ccc(Oc2ccc(OCC(=O)NC3CCS(=O)(=O)C3)cc2)cc1 (stereo not drawn)	none (no result: CHOP inh, TLR4 MyD88 comp)
O=c1[nH]c(NNC(=S)NCc2ccccc2)nc2c1C1(CCCCC1)Cc1ccccc1-2	CHOP inh 87
CC(C)(C)C1CCC(OC(=O)c2ccncc2)CC1 (stereo not drawn)	CHOP inh 74
CCOC(=O)c1ccc(NC(=O)Cc2coc3cc4c(cc23)CCC4)cc1	CHOP inh 77
CC1(c2nnnn2-c2ccc3c(c2)OCCO3)CCC(=O)N1Cc1cccnc1 (stereo not drawn)	none (no result: CHOP UPR activ, CHOP inh, TLR9-MyD88 inh, XBP1 UPR activ, TLR4 MyD88 comp)
O=C(NC(NC(=S)Nc1cccc(Cl)c1)C(Cl)(Cl)Cl)OCc1ccccc1 (stereo not drawn)	CHOP inh 109
COc1cccc(N(C(=O)Cn2nnc(-c3ccc(Cl)cc3)n2)C(C(=O)NCC2CCCO2)c2ccc(C)cc2)c1 (stereo not drawn)	CHOP inh 80
Cc1ccc(C(=O)c2coc3cc([N+](=O)[O-])c(O)c([N+](=O)[O-])c23)cc1	none
CCOC(=O)C(C)CC(C)C(=O)N1CCOCCOCCN(C(=O)C(C)CC(C)C(=O)OCC)CCOCC1 (stereo not drawn)	none
OCCN=C1CCCc2c1[nH]c1ccc(Br)cc21	CHOP inh 72
N#CCSc1nnc(-c2sc3ccccc3c2Cl)o1	none
Cc1ccccc1C(C(=O)NC1CCCCC1)N(C(=O)CNC(=O)c1ccco1)c1cccnc1 (stereo not drawn)	none
O=C(NC(NC(=O)c1ccccc1)c1ccccc1)c1ccccc1	CHOP inh 80
COC(=O)CSc1nc(Cc2ccccc2)nc2ccccc12	none
COc1cc(CNc2nc(C)c([N+](=O)[O-])c(C)c2C#N)cc(OC)c1OC	CHOP inh 79
CCCCCc1nnc(NC(=O)OCCC)s1	none
Cc1ccccc1C(=O)Oc1ccc(Sc2ccc(O)cc2)cc1	CHOP inh 96 (no result: NOD2-RIPK2 inh, TLR9-MyD88 inh)
CCC(C)N1CC(=O)N2C(c3ccc(OC)cc3OC)c3[nH]c4ccccc4c3C[C@H]2C1=O (stereo partly drawn)	none (no result: CHOP inh, TLR4 MyD88 comp)
CC(C)=CC(=O)OCC(=O)Nc1ccc(Cl)cn1	CHOP inh 75
COc1ccc(C=NNC(=S)Nc2ccc(F)cc2)cc1OC	none (no result: CHOP UPR activ, CHOP inh, XBP1 UPR activ, TLR4 MyD88 comp)
CC(C)[C@@H]1NC(=O)[C@H](CCCCN)NC(=O)[C@@H](Cc2c[nH]c3ccccc23)NC(=O)[C@H](Cc2ccc(O)cc2)NC(=O)[C@H](C)N(C)C(=O)[C@H](Cc2ccccc2)NC1=O	none (no result: CHOP UPR activ, NOD2-RIPK2 inh, TLR9-MyD88 inh, XBP1 UPR activ, TLR4 MyD88 comp)
CC(C)=CCC/C(C)=C/CCC(C)NCCN1CCNCC1 (stereo not drawn)	CHOP inh 95 (no result: NOD2-RIPK2 inh, TLR9-MyD88 inh)
Brc1ccc2[nH]c3c(c2c1)CCC3	none (no result: TLR4 MyD88 comp)
Fc1ccc(-c2nn3c(C4COc5ccccc5O4)nnc3s2)cc1 (stereo not drawn)	none
Cc1ccc(N2CC(C(=O)NCc3ccccn3)CC2=O)cc1 (stereo not drawn)	none
CN1CCN(C(=S)NC(=O)/C=C/c2cccc3ccccc23)CC1	none
Cc1ccc2nc(-c3ccncc3)c(Nc3ccccc3)n2c1	none
COc1ccc2[nH]c(C)c(CCN(Cc3cccs3)C(=S)Nc3ccccc3)c2c1	CHOP inh 70
C=CCn1c(=NC(=O)c2ccc(S(=O)(=O)N3CCc4ccccc4C3)cc2)sc2cc(S(N)(=O)=O)ccc21	CHOP inh 77
O=C(Nc1ccc(C(F)(F)F)cc1)c1cc(S(=O)(=O)NCC2COc3ccccc3O2)ccc1F (stereo not drawn)	CHOP inh 82
O=C(Nc1cc([N+](=O)[O-])ccc1F)c1ccc2ccccc2c1	none (no result: CHOP inh, TLR4 MyD88 comp)
CC1CCCN(CC(=O)Nc2ccc(S(=O)(=O)N3C(C)CCCC3C)cc2)C1 (stereo not drawn)	none (no result: CHOP UPR activ, CHOP inh, XBP1 UPR activ, TLR4 MyD88 comp)
Cc1ccc(CNC(=O)C2CCC(=O)N(CCc3ccc(Cl)cc3)C2)cc1 (stereo not drawn)	none (no result: CHOP inh, TLR4 MyD88 comp)
COc1ccc(C(=O)OCC2CC(c3ccccc3)N(C)O2)cc1 (stereo not drawn)	CHOP inh 80
Cc1ccc2[nH]c(C)c(CCNC(=O)c3cc4cc([N+](=O)[O-])ccc4oc3=O)c2c1	CHOP inh 89
CN1CC(c2ccc(Cl)c(Cl)c2)[C@@]2(COc3ccccc3C2=O)[C@@]12C(=O)Nc1ccccc12 (stereo partly drawn)	CHOP inh 74
O=[N+]([O-])c1ccc(/C=C/c2ccc3cccc([N+](=O)[O-])c3n2)cc1	none
COc1cc(C2NCC(c3ccc(Cl)cc3Cl)c3c2[nH]c2ccccc32)cc(OC)c1OC (stereo not drawn)	CHOP inh 76.6
COc1ccc(-c2csc3ncnc(N4CCN(c5ccc(OC)cc5)CC4)c23)cc1	none (no result: CHOP inh, TLR4 MyD88 comp)
CC(C)NC(=S)NC(=O)/C=C/c1cccc2ccccc12	CHOP inh 86
COc1cc(C(=O)NC2=C(C#N)CCC2)cc(OC)c1OC	none
